Source: publication PMC7644341 (Journal of natural products, 2020)
Marks after values point to notes of the source that are not given here.

What was measured:
Non-enzymatic stability = type: physicochemical; conditions: for percent BAPC hydrolysis/cleavage (non-enzymatic) in phosphate buffer: pH 7.4, 48 h
[1] = target: T1, Rat NADPH-cytochrome P450 oxidoreductase (POR) supersomes (Rattus norvegicus, UniProt P00388); test: NADPH-cytochrome P450 oxidoreductase cleavage assay; type: in vitro ADME; conditions: for percent BAPC cleavage by POR: 90 min, anaerobic, 37 °C, NC = no cleavage observed
T1 sequence (P00388 1-678): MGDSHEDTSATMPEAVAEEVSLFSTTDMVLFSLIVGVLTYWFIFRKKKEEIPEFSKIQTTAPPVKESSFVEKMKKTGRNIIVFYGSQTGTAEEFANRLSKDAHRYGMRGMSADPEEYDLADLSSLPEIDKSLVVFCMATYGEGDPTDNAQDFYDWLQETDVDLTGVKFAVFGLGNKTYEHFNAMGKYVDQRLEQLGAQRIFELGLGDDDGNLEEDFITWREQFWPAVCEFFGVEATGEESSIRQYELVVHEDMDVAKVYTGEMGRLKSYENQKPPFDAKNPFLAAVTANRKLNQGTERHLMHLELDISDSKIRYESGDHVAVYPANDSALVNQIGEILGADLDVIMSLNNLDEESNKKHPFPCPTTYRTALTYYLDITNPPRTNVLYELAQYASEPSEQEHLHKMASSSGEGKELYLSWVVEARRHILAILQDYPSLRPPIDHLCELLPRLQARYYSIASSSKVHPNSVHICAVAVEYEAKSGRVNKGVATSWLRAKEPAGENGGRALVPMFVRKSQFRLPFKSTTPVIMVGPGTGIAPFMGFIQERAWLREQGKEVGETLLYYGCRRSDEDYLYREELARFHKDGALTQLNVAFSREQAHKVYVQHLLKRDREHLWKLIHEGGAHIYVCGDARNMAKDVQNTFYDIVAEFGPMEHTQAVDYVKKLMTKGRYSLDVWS

[2] = test system: A549 human lung cancer cell line; test: Differential cytotoxicity
[3] = test system: orthotopic 4T1-luc breast tumors; test: In vivo dynamic bioluminescence imaging; set-up: species or system BALB/c mice; conditions: 180 mg/kg IP single dose
Summary of the method: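 Cells: 4T1-luc, firefly luciferase-expressing, grown in RPMI1640 with 10% FBS. 10⁶ cells in PBS with 30% Matrigel were implanted into the left upper ventral mammary fat pad of female BALB/cJ mice and grown 11 days to 10–12 mm. Baseline BLI was taken under 2% isoflurane after SC D-luciferin (120 mg/kg). Then a single IP dose of test compound was given (180 mg/kg in DPS, n=3), with vehicle and combretastatin A-4 phosphate (120 mg/kg) controls. Imaging (~20 min) was repeated at 4, 24 and 48 h with fresh luciferin, comparing area under the light-emission curve.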

4T1-luc tumors = test: H&E histology of harvested tumors; type: in vivo, BALB/c mice; conditions: 180 mg/kg IP
Summary of the method: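 4T1-luc orthotopic mammary fat pad tumors in female BALB/cJ mice were dosed once IP with test compound (180 mg/kg in DPS vehicle). Tumors were harvested at 72 h, or after further imaging at 96 h, when survivors were killed by cervical dislocation under isoflurane. They were stained with hematoxylin and eosin. Each tumor's histology was matched to its BLI response.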

tubulin = test: Inhibition of [3H]colchicine binding to tubulin; conditions: 1.0 μM tubulin, 5.0 μM [3H]colchicine
Summary of the method: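 Incubation was 10 min at 37 °C, when control binding is about 50% complete. Bound ligand was collected on paired filters and scintillation-counted at least 18 h later. Counts were corrected for filter-bound colchicine without tubulin, and percent inhibition was calculated against no-inhibitor controls.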

COc1cc(/C=C\c2ccc(OC)c(OCc3ccc([N+](=O)[O-])s3)c2O)cc(OC)c1OC [compound 39, (Z)-3-Methoxy-2-((5-nitrothiophen-2-yl)methoxy)-6-(3,4,5-trimethoxystyryl)phenol]
percent BAPC hydrolysis/cleavage (non-enzymatic) in phosphate buffer (Non-enzymatic stability): 0^b %

COc1ccc(/C=C\c2cc(OC)c(OC)c(OC)c2)c(OCc2ccc([N+](=O)[O-])s2)c1O [compound 37, (Z)-6-Methoxy-2-((5-nitrothiophen-2-yl)methoxy)-3-(3,4,5-trimethoxystyryl)phenol]
percent BAPC hydrolysis/cleavage (non-enzymatic) in phosphate buffer (Non-enzymatic stability): 0^b %

(Z)-3-Methoxy-2-(2-(5-nitrothiophen-2-yl)propoxy)-6-(3,4,5-trimethoxystyryl)-phenyl-4-methylbenzenesulfonate [compound 23]
percent BAPC cleavage by POR [1]: 13.5% | percent BAPC hydrolysis/cleavage (non-enzymatic) in phosphate buffer (Non-enzymatic stability): 0.84%

COc1cc(/C=C\c2ccc(OC)c3c2OC(c2ccc([N+](=O)[O-])s2)O3)cc(OC)c1OC (centres unmarked) [compound 35, (Z)-4-Methoxy-2-(5-nitrothiophen-2-yl)-7-(3,4,5-trimethoxystyryl)-benzo[d][1,3]dioxole]
percent BAPC hydrolysis/cleavage (non-enzymatic) in phosphate buffer (Non-enzymatic stability): 0%

COc1ccc(/C=C\c2cc(OC)c(OC)c(OC)c2)c(OC(C)(C)c2ccc([N+](=O)[O-])s2)c1O [compound 41, (Z)-6-Methoxy-2-((2-(5-nitrothiophen-2-yl)propan-2-yl)oxy)-3-(3,4,5-trimethoxystyryl)phenol]
spontaneous hydrolysis in pH 7.4 buffer (Non-enzymatic stability; first 150 min): no apparent spontaneous hydrolysis | hydrolysis in pH 7.4 buffer (Non-enzymatic stability; incubated 24–48 h): mostly hydrolyzed | percent BAPC hydrolysis/cleavage (non-enzymatic) in phosphate buffer (Non-enzymatic stability): 100%

Nc1n[n+]([O-])c2ccccc2[n+]1[O-] [Tirapazamine]
hypoxia cytotoxicity ratio (HCR) ([2]; assays in which drug was washed out after 4 h): > 62

Br.O=[N+]([O-])c1nccn1CC(O)CNCCBr (centres unmarked) [RB6145]
hypoxia cytotoxicity ratio (HCR) ([2]; A549, GI50 oxic versus anoxic, drug removal step omitted): >3.7

COc1ccc(/C=C\c2cc(OC)c(OC)c(OC)c2)cc1OC(C)(C)c1ccc([N+](=O)[O-])s1 [compound 45, (Z)-2-(2-(2-Methoxy-5-(3,4,5-trimethoxystyryl)phenoxy)propan-2-yl)-5-nitrothiophene]
percent BAPC cleavage by POR [1]: 25% | cleavage by POR supersomes ([1]; 24 h, anaerobic conditions): Complete cleavage | stability in phosphate buffer (Non-enzymatic stability; pH 7.4, 24 h): stable | decrease in light emission (BLI) ([3]; 4 h, two of three mice): > 80% | depression of light emission (BLI) ([3]; 24 h, the two responding tumors): > 75% | light emission (BLI) recovery ([3]; by 48 h, the two responding tumors): substantial recovery | tumor necrosis (H&E) (4T1-luc tumors; BLI-unresponsive tumor): 47% | tumor necrosis (H&E) (4T1-luc tumors; tumor showing a strong BLI signal response): 55%

COc1ccc(/C=C\c2cc(OC)c(OC)c(OC)c2)cc1O [compound 42, combretastatin A-4]
inhibition of colchicine binding % inhibition ± SD (tubulin; compound at 1 μM): 84±2% | inhibition of colchicine binding % inhibition ± SD (tubulin; compound at 5 μM): 97±0.7%

COc1cc(/C=C\c2ccc(OC)c(OC(C)c3ccc([N+](=O)[O-])s3)c2O)cc(OC)c1OC (centres unmarked) [compound 40, (Z)-3-Methoxy-2-(1-(5-nitrothiophen-2-yl)ethoxy)-6-(3,4,5-trimethoxystyryl)phenol]
percent BAPC hydrolysis/cleavage (non-enzymatic) in phosphate buffer (Non-enzymatic stability): 0^c %

COc1cc(/C=C\c2ccc(OC)c3c2OC(C)(c2ccc([N+](=O)[O-])s2)O3)cc(OC)c1OC (centres unmarked) [compound 36, (Z)-4-Methoxy-2-methyl-2-(5-nitrothiophen-2-yl)-7-(3,4,5-trimethoxystyryl)-benzo[d][1,3]dioxole]
percent BAPC hydrolysis/cleavage (non-enzymatic) in phosphate buffer (Non-enzymatic stability): 0%

COc1ccc(/C=C\c2cc(OC)c(OC)c(OC)c2)c(OC(C)c2ccc([N+](=O)[O-])s2)c1O (centres unmarked) [compound 38, (Z)-6-Methoxy-2-(1-(5-nitrothiophen-2-yl)ethoxy)-3-(3,4,5-trimethoxystyryl)phenol]
percent BAPC hydrolysis/cleavage (non-enzymatic) in phosphate buffer (Non-enzymatic stability): 0.5^c %
